ChEMBL document CHEMBL1130151, “Curcumin analogs with altered potencies against HIV-1 integrase as probes for biochemical mechanisms of drug action” (J Med Chem, 1997)

Tests used:
[1] = target: T1, Human immunodeficiency virus type 1 integrase (Human immunodeficiency virus 1, UniProt Q7ZJM1); test: Inhibition of strand transfer activity of HIV-1 integrase
How it was run: (§1)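 Recombinant HIV-1 integrase (200 nM final) preincubated with inhibitor 30 min at 30 °C in buffer (pH 7.2 MOPS, 7.5 mM MnCl2, 10% DMSO, 50 mM NaCl, BSA, reducing agents, glycerol). Then 20 nM 5′-32P-labeled linear oligonucleotide substrate added, reaction run 1 h more. Products resolved on denaturing 20% polyacrylamide/urea gel. IC50 read from plot of concentration versus percent inhibition.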

[2] = target: T1, Human immunodeficiency virus type 1 integrase; test: Inhibition of 3'- processing activity of HIV-1 integrase; how it was run: as §1

T1 sequence (Q7ZJM1 whole entry): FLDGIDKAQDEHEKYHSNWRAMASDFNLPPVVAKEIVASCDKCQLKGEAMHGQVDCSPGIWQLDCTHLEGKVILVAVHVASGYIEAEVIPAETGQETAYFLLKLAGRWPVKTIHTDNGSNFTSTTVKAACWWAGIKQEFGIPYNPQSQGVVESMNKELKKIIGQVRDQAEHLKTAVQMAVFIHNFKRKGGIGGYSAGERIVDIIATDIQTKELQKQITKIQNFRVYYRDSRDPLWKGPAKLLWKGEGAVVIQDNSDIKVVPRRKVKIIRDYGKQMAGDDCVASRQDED

IC50 [1] [µM]	IC50 [2] [µM]	Structure (SMILES)
> 300	> 300	O=C(/C=C/c1ccccc1)CC(=O)/C=C/c1ccccc1
> 300	> 300	COc1ccc(/C=C/C(=O)CC(=O)/C=C/c2ccc(OC)cc2)cc1
9	18	COc1cc(/C=C/C(=O)CC(=O)/C=C/c2ccc(O)c(O)c2)ccc1O
3.1	6	O=C(/C=C/c1ccc(O)c(O)c1)CC(=O)/C=C/c1ccc(O)c(O)c1
80	120	O=C(/C=C/c1ccc(O)cc1)CC(=O)/C=C/c1ccc(O)cc1 [BISDEMETHOXYCURCUMIN]
140	150	COc1cc(/C=C/C(=O)CC(=O)/C=C/c2ccc(O)c(OC)c2)ccc1O [CURCUMIN]
120	140	COc1cc(/C=C/C(O)=C/C(=O)/C=C/c2ccc(O)cc2)ccc1O [DEMETHOXYCURCUMIN]
4	9	O=C(/C=C/c1ccc(O)c(O)c1)O[C@H](Cc1ccc(O)c(O)c1)C(=O)O [ROSMARINIC ACID]
> 300	> 300	COc1cc(CCC(=O)CC(=O)CCc2ccc(O)c(OC)c2)ccc1O [TETRAHYDROCURCUMIN]
